Assay results gathered from unrelated publications.
Trpc6: Short transient receptor potential channel 6 (Trpc6, Mus musculus, UniProt Q61143)
Akr1b1: Aldo-keto reductase family 1 member B1 (Akr1b1, Rattus norvegicus, UniProt P07943)
CNR2: Cannabinoid receptor 2 (CNR2, Homo sapiens, UniProt P34972)
ADRB2: Beta-2 adrenergic receptor (ADRB2, Homo sapiens, UniProt P07550)
MMP2: 72 kDa type IV collagenase (MMP2, Homo sapiens, UniProt P08253)

CC/C(=C(\c1ccc(O)cc1)c1ccc(OCCN(C)C)cc1)c1ccccc1
IC50 (Histone-lysine N-methyltransferase SETD7 (SETD7, Homo sapiens, UniProt Q8WTS6); enzyme activity, inhibitor): > 333 µM

CNC(=O)c1cc2c(Oc3ccc(NC(=O)C4(C(=O)Nc5ccc(F)cc5)CC4)cc3)ccnc2cc1OC
IC50 (Epithelial discoidin domain-containing receptor 1 (DDR1, Homo sapiens, UniProt Q08345); enzyme activity, inhibitor, radiometric): 0.013 µM

COc1cccc2sc(N(CCN(C)C)C(=O)c3ccc(Cl)s3)nc12
IC50 (Trpc6; calcium signal, fluorescence): 139 µM

COc1ccc2nc(/N=C3/NC(=O)C(=Cc4ccc(O)c(OC)c4)S3)sc2c1
IC50 (Akr1b1; enzyme activity, inhibitor, absorbance; pH 6.2): 0.83 µM

O=[N+]([O-])C1=Cc2cc(C#Cc3ccc(F)cc3)ccc2OC1C(F)(F)F (stereo not shown)
IC50 (P2Y purinoceptor 6 (P2RY6, Homo sapiens, UniProt Q15077); calcium signal, antagonist, fluorescence): 4.4 µM

Cc1ccc(NC(=O)c2nc(-c3ccc(Cl)cc3Cl)n(-c3ccc(OS(=O)(=O)CCC(F)(F)F)cc3)c2C)nc1
IC50 (CNR2; GTPγS binding, antagonist; cell membranes): 0.4 µM

O=C(CCCCCCNC(=O)c1cnc(N(c2ccccc2)c2ccccc2Cl)nc1)NO
IC50 (Polyamine deacetylase HDAC10 (HDAC10, Homo sapiens, UniProt Q969S8); enzyme activity, inhibitor, fluorescence): 2.52 µM

N=C(N)NCCCC(NC(=O)C(c1ccccc1)c1ccccc1)C(=O)NCc1ccc(O)cc1 (stereo not shown)
IC50 (ADRB2; ligand displacement, radioligand; cell membranes): 63.1 µM

CCNC(=O)c1nc(-c2ccc3[nH]c(-c4nc(C)no4)cc3c2)c(C)[nH]1
IC50 (MMP2; enzyme activity, inhibitor): > 20 µM

CCN1CCCC1CNC(=O)c1cc(S(=O)(=O)CC)c(N)cc1OC (stereo not shown)
IC50 (ADRB2; ligand displacement, radioligand; cell membranes): 105 µM

Cn1nc(C(=O)NCc2ccc(C(=O)O)cc2)cc1-c1ccc2[nH]c(-c3cccnc3)cc2c1
IC50 (MMP2; enzyme activity, inhibitor): > 20 µM

CC[C@H](C)[C@H](NC(C)=O)C(=O)N[C@@H](CCC(=O)O)C(=O)N[C@H](C(=O)N[C@H](C=O)CC(=O)O)[C@@H](C)O
IC50 (Caspase-2 (Homo sapiens, UniProt P42575); enzyme activity, inhibitor): 0.109 µM

COc1ccc2nc(N(CCN3CCCC3)C(=O)c3ccc(Cl)s3)sc2c1
IC50 (Trpc6; calcium signal, fluorescence): 33 µM

Cc1c(C(=O)N[C@H]2CCCC[C@H]2N)nc(-c2ccc(Cl)cc2Cl)n1-c1ccc(OS(=O)(=O)CCC(F)(F)F)cc1 (racemic)
IC50 (CNR2; GTPγS binding, antagonist; cell membranes): 0.805 µM

O=C(Nc1ccc(Cl)cc1)Nc1cccc(-c2ccc[nH]2)c1
IC50 (CNR2; calcium signal, antagonist): > 10 µM

CCOCc1nc(O)c(-c2nnc(Cc3ccc(Cl)cn3)o2)c(O)c1-c1c(OC)cccc1OC
IC50 (ADRB2; ligand displacement, radioligand): > 30 µM

COc1ccc2nc(/N=C3/NC(=O)C(=Cc4ccc(O)cc4)S3)sc2c1
IC50 (Akr1b1; enzyme activity, inhibitor, absorbance; pH 6.2): 1.3 µM

Cc1noc(-c2cc3cc(-c4nc(C(N)=O)[nH]c4C)ccc3[nH]2)n1
IC50 (MMP2; enzyme activity, inhibitor): > 20 µM

COc1cc(O)c(CC=C(C)C)c(O)c1C(=O)/C=C/c1ccc(O)cc1
IC50 (Cytochrome P450 1B1 (CYP1B1, Homo sapiens, UniProt Q16678); enzyme activity, inhibitor, fluorescence; 15 min, pH 7.4): 0.34 µM
